Data on four molecules can be found in ChEMBL document CHEMBL1121382, “Inhibitors of polyamine biosynthesis. 8. Irreversible inhibition of mammalian S-adenosyl-L-methionine decarboxylase by substrate analogues” (J Med Chem, 1980).

The target in data set [1] is T1, S-adenosylmethionine decarboxylase proenzyme (Rattus norvegicus) (UniProt P17708).
T1 sequence (whole entry): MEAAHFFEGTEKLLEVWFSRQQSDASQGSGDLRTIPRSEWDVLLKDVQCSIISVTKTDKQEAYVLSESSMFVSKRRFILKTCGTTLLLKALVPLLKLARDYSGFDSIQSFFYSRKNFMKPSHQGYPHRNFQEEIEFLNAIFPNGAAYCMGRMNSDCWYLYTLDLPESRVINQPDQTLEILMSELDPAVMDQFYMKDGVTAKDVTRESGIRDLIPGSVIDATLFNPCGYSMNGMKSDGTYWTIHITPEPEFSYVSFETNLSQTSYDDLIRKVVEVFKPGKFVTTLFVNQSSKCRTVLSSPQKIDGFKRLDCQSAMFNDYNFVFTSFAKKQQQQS
As to the kind of experiment: Tested for S-adenosyl-L-methionine decarboxylase activity recovered after 80 min of 0.2 nM compound in incubation media. To be noted: in the assay text read “0.2 mM” for “0.2 nM”. It is filed as functional. Put shortly:
(§1)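 Partially purified rat liver AdoMetDC (ammonium sulfate, then MGBG-Sepharose) preincubated at 37 °C, pH 7.0, with BSA and 0.2 mM inhibitor, no reductant. Aliquots removed at 40 or 80 min, then assayed 30 min at 37 °C in phosphate pH 7.0 with 2.5 mM putrescine, DTT and 0.2 mM [1-14C]AdoMet. Released 14CO2 trapped and counted; activity given as % of buffer-only control at the same time.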

For data set [2], the target named is T1, S-adenosylmethionine decarboxylase proenzyme (Rattus norvegicus). As to the kind of experiment: Tested for S-adenosyl-L-methionine decarboxylase activity recovered after 80 min of 0.4 mM compound in incubation media.
For data set [3] the target is unchanged. As to the kind of experiment: Tested for S-adenosyl-L-methionine decarboxylase activity recovered after 40 min of 0.2 mM + 1 mM NaBH3CN compound in incubation media.
Data set [4] addresses T2, S-adenosylmethionine decarboxylase proenzyme (Rattus norvegicus, UniProt P17708).
T2 sequence (P17708 whole entry): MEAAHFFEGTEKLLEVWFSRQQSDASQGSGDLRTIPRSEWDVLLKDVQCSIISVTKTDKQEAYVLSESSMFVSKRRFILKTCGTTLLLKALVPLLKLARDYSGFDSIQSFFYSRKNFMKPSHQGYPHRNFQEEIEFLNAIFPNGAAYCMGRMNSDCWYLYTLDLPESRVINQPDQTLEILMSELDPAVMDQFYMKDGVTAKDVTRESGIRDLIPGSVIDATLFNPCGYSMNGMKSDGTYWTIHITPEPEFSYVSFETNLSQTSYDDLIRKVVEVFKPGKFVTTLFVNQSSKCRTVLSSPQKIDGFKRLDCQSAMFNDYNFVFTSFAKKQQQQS
As to the kind of experiment: Tested for inhibition against S-adenosyl-L-methionine decarboxylase from rat liver. Put shortly:
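Partially purified rat liver enzyme; 0.1 M sodium phosphate pH 7.0, 2.5 mM DTT, 2.5 mM putrescine; S-[1-14C]adenosyl-L-methionine at 2.0 × 10⁻⁶ to 1.60 × 10⁻⁴ M; inhibitor 6.25 × 10⁻⁵, 1.25 × 10⁻⁴, 2.50 × 10⁻⁴ M; 30 min, 37 °C; released 14CO2 trapped in ethanolamine and counted, blank-corrected; apparent Ki from short incubations.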

Data set [5] deals with T1, S-adenosylmethionine decarboxylase proenzyme (Rattus norvegicus). As to the kind of experiment: Tested for S-adenosyl-L-methionine decarboxylase activity recovered after 40 min of 0.4 mM compound in incubation media.
For data set [6] the target is unchanged. As to the kind of experiment: Tested for S-adenosyl-L-methionine decarboxylase activity recovered after 40 min of 0.2 nM compound in incubation media. It is filed as functional. As to conditions: in the assay text read “0.2 mM” for “0.2 nM”. Put shortly:
as §1

Data set [7] shares this target. The data set is described as follows: Tested for S-adenosyl-L-methionine decarboxylase activity recovered after 40 min of 0.2 mM compound in incubation media. The data set is classed as functional. Put shortly: (§2)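 Rat liver enzyme (105000g supernatant from livers of male Sprague-Dawley rats, ammonium sulfate 35–65% cut, methylglyoxal bis(guanylhydrazone)-Sepharose eluate) preincubated at 37 °C, pH 7.0, with 0.3 mg BSA, inhibitor 0, 0.2 or 0.4 mM, ±1.0 mM sodium cyanoborohydride. Aliquots taken at 0, 40, 80 min; activity assayed at 0.2 mM substrate; expressed as % of no-addition control.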

For data set [8] the target is unchanged. The data set is described as follows: Tested for S-adenosyl-L-methionine decarboxylase activity recovered after 80 min of 0.2 mM compound in incubation media. It is filed as functional. Put shortly: as §2
Data set [9] shares this target. As to the kind of experiment: Tested for S-adenosyl-L-methionine decarboxylase activity recovered after 40 min of 0.4 mM compound in incubation media. The data set is classed as functional. Put shortly:
as §2

The target is the same in data set [10]. The data set is described as follows: Tested for S-adenosyl-L-methionine decarboxylase activity recovered after 40 min of 0.2 mM + 1 mM NaBH3CN compound in incubation media. The data set is classed as functional. Put shortly:
as §2

Data set [11] has the same target. The data set is described as follows: Tested for S-adenosyl-L-methionine decarboxylase activity recovered after 80 min of 0.4 mM compound in incubation media. It is filed as functional. Put shortly:
as §2

Substrate in data set [12]: C[S+](CC[C@H](N)C(=O)[O-])C[C@H]1O[C@@H](n2cnc3c(N)ncnc32)[C@H](O)[C@@H]1O

In general, Ki refers to the dissociation constant of the complex between target and ligand, obtained from inhibition or displacement. With `CN(CCCN)C[C@H]1O[C@@H](n2cnc3c(N)ncnc32)[C@H](O)[C@@H]1O`, the Activity in [1] turned out to be 97%; in [2] it was 97%; in data set [3], 94%; in [5] it was 93%; in data set [6], 95%. In addition, in data set [4], the Ki stood at 110 µM.
On to `C[S+](CCC(C)(N)C(=O)O)C[C@H]1O[C@@H](n2cnc3c(N)ncnc32)[C@H](O)[C@@H]1O` (some centres undefined), for which the Activity worked out at 89% in [7]; 81% in [8]; 77% in data set [9]; 50% in data set [10]; 62% in [11]. In addition, the Ki in [4] stood at 180 µM.
Consider `CC(N)CC[S+](C)C[C@H]1O[C@@H](n2cnc3c(N)ncnc32)[C@H](O)[C@@H]1O` (some centres undefined), for which the Activity is 66% in data set [1]; 42% in [2]; 21% in [3]; 65% in data set [5]; 75% in data set [6]. This molecule showed a Ki in [4] of 120 µM.

B1: S-adenosylmethionine decarboxylase proenzyme (Rattus norvegicus), P17708 (protein)
chain: MEAAHFFEGTEKLLEVWFSRQQSDASQGSGDLRTIPRSEWDVLLKDVQCSIISVTKTDKQEAYVLSESSMFVSKRRFILKTCGTTLLLKALVPLLKLARDYSGFDSIQSFFYSRKNFMKPSHQGYPHRNFQEEIEFLNAIFPNGAAYCMGRMNSDCWYLYTLDLPESRVINQPDQTLEILMSELDPAVMDQFYMKDGVTAKDVTRESGIRDLIPGSVIDATLFNPCGYSMNGMKSDGTYWTIHITPEPEFSYVSFETNLSQTSYDDLIRKVVEVFKPGKFVTTLFVNQSSKCRTVLSSPQKIDGFKRLDCQSAMFNDYNFVFTSFAKKQQQQS
For orientation: Km means the concentration of substrate that gives half-maximal velocity. In the case of B1, in data set [12], the Km is 51.4 µM.
